For experiment [1], the system named is C. albicans CaCi-2 + fluconazole growth, Alamar Blue, 48 h. The experiment in a line: growth inhibition of fluconazole-resistant C. albicans, confirmation, CaCi-2 isolate, dry powder retest, set 2 (AID 493089). The procedure, abridged: (§1)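 Material: fluconazole-resistant Candida albicans clinical isolate CaCi-2. Times: 48 h compound exposure, 37 °C, 90% humidity, 2 h dye. Signal: Alamar Blue fluorescence, Ex 544 nm, Em 590 nm. Measure: relative growth, signal decrease as inhibition.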

Experiment in experiment [2]: as above
To be noted: C. albicans CaCi-2 (fluconazole-resistant clinical isolate) + fluconazole growth, Alamar Blue, 48 h. The method in brief: as §1
On the technique in general: The colour change of resazurin is a common sign of viable cells or microbes.

The term AC50 denotes the concentration at which the activity in the assay is half-maximal.

SMILES strings stand for the structures. Several values for one entry are separate records, joined by “and”; a condition that tells them apart may be missing. Equal values may be shown once. Inconclusive results are not listed. Activity calls are given as the source filed them.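 How the source made its calls: active means fitted half-maximal dose no more than ten times the top valid dose tested, with signal falling; inconclusive means flat curve at 30 to 70% inhibition, or poor fit; inactive means the rest, including rising signal.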

Consider `O=C(Cn1c2ccc(F)cc2c2nc3n(c(=O)c21)CCS3)N1CCCCCC1`, for which the AC50 in experiment [1] is 1490 nM.
On the same count and under the same terms, with `O=C(Cn1c2ccccc2c2nc3n(c(=O)c21)CCS3)N1CCCC1` the figure was 1100 nM and 3520 nM.
On to `N#Cc1cccc(N2CCN(C(=O)c3ccc(Cl)cc3)CC2)n1`, for which the activity change, negative = inhibition in experiment [2] (at 12 µM (top of the series)) was -7.37% (inactive).
On to `COC(=O)Cn1nc(-c2ccc(C)cc2)c2ccccc21`, for which the half-maximal activity concentration (AC50) in experiment [1] is 12000 nM.
In the case of `CCN(CC)C(=O)Cn1c2ccc(F)cc2c2nc3n(c(=O)c21)CCS3`, the AC50 in experiment [1] is 645 nM.
On the same count and under the same terms, with `O=C(Cn1c2ccc(F)cc2c2nc3n(c(=O)c21)CCS3)N1CCCC1` the figure was 583 nM.
On the same count and under the same terms, the figure for `CCN(CC)C(=O)Cn1c2ccccc2c2nc3n(c(=O)c21)CCS3` is 1740 nM and 2300 nM.
Consider `COc1ccc2c(c1)c1nc3n(c(=O)c1n2CC(=O)N1CCC(C)CC1)CCS3`, for which the activity change, negative = inhibition in experiment [2] (at 1.2 µM (top of the series)) is -8.53% (inactive).
For `O=C(Cn1c2ccc(F)cc2c2nc3n(c(=O)c21)CCS3)N1CCCCC1`, the AC50 in experiment [1] is 628 nM.
On to `O=c1c2[nH]c3ccc(F)cc3c2nc2n1CCS2`, for which the AC50 in experiment [1] is 3410 nM.
As for `O=C(Cn1c2ccccc2c2nc3n(c(=O)c21)CCS3)N1CCOCC1`, in experiment [1], the concentration at half-maximal activity (AC50) was 3570 nM.
Still for that read-out and setting: with `COC(=O)Cn1nc(-c2ccccc2)c2ccccc21` the figure was 2890 nM.
Turning to `O=C(Cn1c2ccccc2c2nc3n(c(=O)c21)CCCS3)c1ccc(F)cc1`, the activity change, negative = inhibition in experiment [2] (at 12 µM (top of the series)) is -21.3% (inactive).
Turning to `CC1CCN(C(=O)Cn2c3ccccc3c3nc4n(c(=O)c32)CCS4)CC1`, in experiment [1], the concentration at half-maximal activity (AC50) is 5130 nM.
In the case of `COC(=O)Cn1c(-c2ccccc2)nc2ccccc21`, in experiment [2] (at 12 µM (top of the series)), the activity change, negative = inhibition was -10.6% (inactive).
`O=C(Cn1c2ccccc2c2nc3n(c(=O)c21)CCS3)N1CCCCC1`: the AC50 in experiment [1] is 2150 nM.
With `O=C(Cn1c2ccccc2c2nc3n(c(=O)c21)CCS3)NCCc1ccc(Cl)cc1`, the activity change, negative = inhibition in experiment [2] (at 12 µM (top of the series)) was -24.6% (inactive).
In the case of `O=c1c2[nH]c3ccccc3c2nc2n1CCS2`, the AC50 in experiment [1] was 10500 nM.
The same measure, in the same setting: the figure for `COc1ccc(NC(=O)Cn2c3ccccc3c3nc4n(c(=O)c32)CCS4)cc1` is 3020 nM.
On to `O=C(O)Cn1nc(-c2ccccc2)c2ccccc21`, for which the activity change, negative = inhibition in experiment [2] (at 12 µM (top of the series)) is -10.3% (inactive).
As for `CC1CCN(C(=O)Cn2c3ccc(F)cc3c3nc4n(c(=O)c32)CCCS4)CC1`, the AC50 in experiment [1] was 2740 nM.

For the origin of these results see PubChem BioAssay AID493089 (Broad Institute, 2011).
